The source made the active and inactive calls. The calls are words filed in the database; no cut-off is given here.
Columns and labels:
[1] = biological target: T1, Proteinase-activated receptor 1 (Homo sapiens) (UniProt P25116); test: Antagonist activity at PAR1 expressed in CHO cells assessed as inhibition of SFLLR-NH2-induced calcium release at 10 uM by FLIPR assay; type: functional, cell-based
T1 sequence (whole entry): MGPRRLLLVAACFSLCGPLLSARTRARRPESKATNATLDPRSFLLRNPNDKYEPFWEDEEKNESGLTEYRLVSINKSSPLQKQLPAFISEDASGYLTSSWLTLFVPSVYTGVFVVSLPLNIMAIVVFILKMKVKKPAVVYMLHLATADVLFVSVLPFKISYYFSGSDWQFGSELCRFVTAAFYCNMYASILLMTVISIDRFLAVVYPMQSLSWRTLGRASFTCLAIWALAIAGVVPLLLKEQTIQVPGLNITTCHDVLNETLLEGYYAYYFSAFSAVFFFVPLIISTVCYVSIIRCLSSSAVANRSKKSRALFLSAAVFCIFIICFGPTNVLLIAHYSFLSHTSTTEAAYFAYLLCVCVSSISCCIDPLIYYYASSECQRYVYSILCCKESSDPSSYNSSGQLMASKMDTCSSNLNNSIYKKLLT
Method in brief: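 Calcium release triggered by 1 µM SFLLR-NH₂; test compound at 10 µM, read as % inhibition of the agonist response. Values are mean SEM of at least two independent determinations, each run in triplicate.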

[2] = biological target: T1, Proteinase-activated receptor 1 (Homo sapiens); test: (§1) Antagonist activity at PAR1 expressed in CHO cells assessed as inhibition of SFLLR-NH2-induced calcium release by FLIPR assay; type: functional, cell-based
Method in brief: (§2)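 Concentration-response study in the same calcium-release screen, with release induced by 1 µM SFLLR-NH₂. Used to separate partial from fully competitive antagonists; pA₂ was derived for full antagonists only.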

[3] = test system: Rattus norvegicus; test: Antithrombotic activity in rat assessed as increase in occlusion time of arteriovenous shunt at 1.25 mg/kg, iv; type: functional
Method in brief: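 Arteriovenous extracorporeal shunt in anesthetized rats, compound dosed at 1.25 mg/kg. Read-out is % increase of occlusion time.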

[4] = biological target: T2, Proteinase-activated receptor 1 (Homo sapiens, UniProt P25116); test: as §1; type: functional, cell-based; settings: read-out: pA2 (converted); method in brief: as §2
T2 sequence (P25116 whole entry): T1 sequence (whole entry)

[5] = Antiaggregatory activity in human platelets assessed as inhibition of SFLLR-induced aggregation; type: functional, Platelet

| Structure (SMILES) | inhibition [1] | further results |
| --- | --- | --- |
| Cn1c(C(=O)N2CCN(Cc3ccccc3)CC2)cc2ccccc21 | 11% |  |
| O=C(c1cc2c(F)cccc2s1)N1CCN(Cc2ccccc2)CC1 | 4% |  |
| O=C(c1cc2ccccc2[nH]1)N1CCN(Cc2ccccc2)CC1 | 2% |  |
| O=C(/C=C/c1ccccc1Cl)c1ccc(NC2CCCCC2)nc1 | 97% | pA2 [2]: Active |
| O=C(/C=C\c1c(F)cccc1F)N1CCC(NCc2ccc(F)cc2)C(F)C1 (stereo not drawn) | 25% |  |
| N#Cc1ccccc1/C=C/C(=O)c1ccc(NC2CCCCC2)nc1 | 53% |  |
| N#Cc1ccccc1/C=C/C(=O)N1CCC(N(Cc2ccc(F)cc2)Cc2ccccn2)C(F)C1 (stereo not drawn) | 33% |  |
| O=C(/C=C\c1ccccc1Cl)N1CCC(Nc2ccc(F)cc2)C(F)C1 (stereo not drawn) | 85% | Kb [4]: 389 nM; pKb [5]: 4 |
| N#Cc1ccccc1/C=C\C(=O)N1CCC(N(Cc2ccc(F)cc2)Cc2ccccn2)C(F)C1 (stereo not drawn) | 68% | Activity [3]: 53%; Kb [4]: 589 nM; pKb [5]: 5.68 |
| O=C(/C=C/c1ccccc1Cl)N1CCN(Cc2ccc(F)cc2)CC1 | 93% | Activity [3]: 28%; Kb [4]: 380 nM; pKb [5]: 5.52 |
| Cc1cccc(-c2ccc(C(=O)/C=C/c3c(F)cccc3F)nc2)c1C | 40% |  |
| O=C(/C=C/c1c(F)cccc1F)c1ccc(N2CC=CC2)cn1 | 60% |  |
| O=C(/C=C/c1ccccc1Cl)c1ccc(NC2CCCC2)nc1 | 11% |  |
| O=c1c(/C=C/c2ccccc2Cl)c(N2CCN(Cc3ccc(F)cc3)CC2)c1=O | 23% |  |

Second part, led by results:

| inhibition [1] | Structure (SMILES) | further results |
| --- | --- | --- |
| 74% | Cc1cccc(-c2ccc(C(=O)/C=C/c3c(F)cccc3F)cn2)c1C |  |
| 52% | N#Cc1ccccc1/C=C/C(=O)c1ccc(N2CC=CC2)cn1 |  |
| 0% | O=C(/C=C/c1c(F)cccc1F)N1CCC(NCc2ccc(F)cc2)CC1 |  |
| 41% | O=C(/C=C/c1c(F)cccc1F)c1ccc(NC2CCCCC2)nc1 |  |
| 85% | O=c1c(/C=C/c2ccccc2Cl)c(N2CCN(Cc3ccccc3)CC2)c1=O | pA2 [2]: Active |
| 23% | O=C(/C=C\c1ccccc1Cl)N1CCC(N(Cc2ccc(F)cc2)Cc2ccccn2)C(F)C1 (stereo not drawn) |  |
| 84% | N#Cc1ccccc1/C=C/C(=O)c1ccc(NC2CCCC2)nc1 | Activity [3]: 28%; Kb [4]: 933 nM; pKb [5]: 5.05 |
| 97% | N#Cc1ccccc1/C=C/c1c(N2CCN(Cc3ccsc3)CC2)c(=O)c1=O | Kb [4]: 389 nM; pKb [5]: 4 |
| 13% | O=C(/C=C/c1ccccc1Cl)c1ccc(N2CC=CC2)cn1 |  |
| 27% | O=c1c(/C=C/c2ccccc2Cl)c(N2CCN(Cc3ccsc3)CC2)c1=O |  |
| 1% | O=C(c1cc2ccccc2o1)N1CCN(Cc2ccccc2)CC1 |  |
| 16% | O=C(C1=Cc2ccccc2OC1)N1CCN(Cc2ccc(F)cc2)CC1 |  |
| 84% | N#Cc1ccccc1/C=C/c1c(N2CCN(CC3CCCCC3)CC2)c(=O)c1=O | Kb [4]: 427 nM; pKb [5]: 4 |
| 32% | Cc1cccc(-c2ccc(C(=O)/C=C/c3ccccc3Cl)cn2)c1C |  |
| 40% | N#Cc1ccccc1/C=C\C(=O)N1CCC(NCc2ccc(F)cc2)C(F)C1 (stereo not drawn) |  |
| 41% | O=c1c(/C=C/c2ccccc2Cl)c(N2CCN(CC3CCCCC3)CC2)c1=O |  |
| 20% | O=C(/C=C/c1c(F)cccc1F)c1ccc(N2CCCC2)nc1 |  |

From ChEMBL document CHEMBL1154931, “Exploration of a new series of PAR1 antagonists” (Bioorg Med Chem Lett, 2010)
